Only a selection was taken, and hits are over-represented in it overall.
UPR CHOP act = activators of apoptotic arm of unfolded protein response (CHOP). CHO-CHOP luciferase reporter, UPR activation, luminescence; percent of tunicamycin response over DMSO baseline. activation, % at 10 µM. hit rate 0.34% among 330,000;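 active means at 10 µM dose, activation of 40% or more, normalized to positive control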;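 further: 100% = tunicamycin at 10 µg/mL and 0% = DMSO alone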
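Test system: CHO-CHOP cells, stable luciferase reporter of PERK-eIF2a-CHOP signalling | Quantity: 500 CHO-CHOP cells per well | Buffer or medium: F12 plus 10% serum | Compound dosing: 10 µM single point, 0.5% DMSO | Schedule: 6 h compound treatment, 37 °C | Signal: Luciferase luminescence | Control set: Tunicamycin high control, DMSO low control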
XBP1 UPR activ = activators of adaptive arm of unfolded protein response (XBP1); CHO-XBP1 luciferase reporter, IRE1-XBP1 UPR activation, luminescence; percent of tunicamycin response, DMSO as zero; activation, % at 20 µM; hit rate 0.33% among 330,000; AID 463104;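 active means versus positive control, 20 µM dose yields 30% or more activation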;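 further: 100% = tunicamycin at 10 µg/mL and 0% = DMSO only wells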
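Material: CHO cell line with stable XBP1 luciferase reporter; buffer or medium: F12 medium containing 10% fetal bovine serum; compound: single point, 20 µM final compound, 1% DMSO; incubation: 6 h treatment, 37 °C; measured by: glow luminescence from Steady-Glo reagent; evaluation: activation, % of tunicamycin; control set: tunicamycin high, DMSO low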
697 NFkB inh = lowers PMA/ionomycin-induced NF-kB signal in 697 B cells | 697 B-cell NF-kB luciferase reporter, 16 h | inhibition, % at 4 µM | hit rate 0.33% among 330,000; in the data active means inhibition above about 35%
Jurkat NFkB inh = lowers PMA/ionomycin-induced NF-kB signal in Jurkat cells. hit rate 0.53% among 330,000. AID 435003. inhibition, % at 4 µM. PMA/ionomycin-induced NF-kB luciferase reporter, luminescence; in the data active means inhibition above about 50%
CHOP inhibitor = blocks CHOP induction under ER stress; CHO-K1 CHOP-promoter luciferase, tunicamycin-induced, 15-18 h; inhibition, % at 10 µM; hit rate 3.8% among 220,000;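 active means compounds that reduced the stress-induced luciferase reporter signal by more than about 70% of percent inhibition, limit read from the data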;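 further: 0% = tunicamycin plus vehicle and 100% = wells without tunicamycin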
CHOP UPR conf = confirmation of apoptotic unfolded protein response (CHOP) activators; shares compounds with UPR CHOP act; CHO-CHOP cells, CHOP-luciferase reporter luminescence; percent of tunicamycin response, DMSO as zero; activation, % at 10 µM; hit rate 64% among 1,000; AID 463112; in the data active means activation above about 33%;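 further: 0% = DMSO wells and 100% = tunicamycin 10 µg/mL wells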
UPR XBP1 confirm = confirmation of adaptive unfolded protein response (XBP1) activators | shares compounds with XBP1 UPR activ | CHO-XBP1 IRE1-XBP1 luciferase reporter, luminescence | activation, % at 20 µM | hit rate 63% among 1,000 | AID 485299;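 active means reporter signal at least 30% of the positive control's activation in two or more of four replicate wells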;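 further: plate controls were DMSO negative control for no effect and tunicamycin 10 µg/mL positive control for full effect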
Numbers without * were called inactive; . = no result shown.

SMILES	UPR CHOP act	XBP1 UPR activ	697 NFkB inh	Jurkat NFkB inh	CHOP inhibitor	CHOP UPR conf	UPR XBP1 confirm
O=C1/C(=N\S(=O)(=O)c2cccs2)C([n+]2ccccc2)=C([O-])c2ccccc21	0	-2	-43	8	-26	.	.
COc1ccc(Br)cc1/C=N/Nc1ccccn1	2	0	6	8	.	.	.
CCc1cccc(CC)c1NC(=O)/C(C#N)=C/c1ccccc1C(F)(F)F	71*	70*	6	0	84*	72*	34*
Cc1nnc(SCc2nc(N)nc(Nc3ccccc3)n2)s1	0	2	-6	-18	-1	.	.
C=CCN(Cc1cc(OC)ccc1OC)C(=O)c1cc2ccc(OC)cc2[nH]1	2	-7	-6	-17	.	.	.
Cc1cc(-c2nnc(SCC(=O)Nc3ccc(C)c(C)c3)n2N)n[nH]1	1	-3	2	6	.	.	.
O=C(O)COCC(=O)N1CCc2c([nH]c3ccccc23)C1C(F)(F)F (centres undefined)	0	0	3	20	.	.	.
Nc1cc(=O)[nH]c(SCC(=O)Nc2ccc(N3CCOCC3)cc2)n1	1	0	-11	5	.	.	.
O=C(Nc1cccc(-c2nc3cccnc3s2)c1)C1c2ccccc2Oc2ccccc21	281*	440*	-30	7	69	75*	466*
O=C(NCc1ccccc1Cl)c1cccc2c1C(=O)c1ccc(-c3ccc(OC(F)(F)F)cc3)cc1S2(=O)=O	128*	164*	5	-12	.	85*	115*
COc1ccc(NC(=O)CCS(=O)(=O)c2cccc3nonc23)cc1Cl	1	-1	1	12	.	.	.
O=C(/C=C/c1ccco1)NC(=S)Nc1ccc(O)c(-c2nc3ccccc3s2)c1	106*	153*	-9	6	26	86*	287*
CC(C)(C)c1ccc(-c2c(C#N)c(N)nc3c2CCCC3)s1	1	3	9	8	9	.	.
COc1ccc(C(C)=O)c(Oc2cc(NN3CCCCC3)c([N+](=O)[O-])cc2[N+](=O)[O-])c1	0	2	-28	6	.	.	.
CCCCOc1ccc(CSCCNC(=S)Nc2ccccc2)cc1	-1	1	-21	32	28	.	.
CCN(CC)c1ccc(C(=O)OCC(=O)Nc2cc3oc4ccccc4c3cc2OC)cc1	55*	178*	-5	-18	-1	30	121*
CCc1cc2c(=O)c(-c3cnn(-c4ccccc4)c3)c(C)oc2cc1OCC(=O)Nc1cccc(C)c1	148*	75*	-21	4	94*	78*	121*
COc1ccc(N2CCN(Cc3cc(=O)oc4cc(-c5ccccc5)c(O)cc34)CC2)cc1	116*	107*	-29	1	23	83*	78*
COc1ccc(C2=NN(C(=O)CSc3nccn3C)C(c3ccco3)C2)cc1 (centres undefined)	2	0	6	12	.	.	.
CCC(=O)Oc1oc(-c2ccccc2)nc1C=Nc1ccc(C)cc1	7	4	12	8	-57	.	.
Cc1ccc(N2CCN(c3ccc(NCc4nc5ccccc5n4C)cc3)CC2)cc1	45*	66*	-23	7	60	37*	89*
O=C(NC1CCCC1)C(c1ccncc1)N(C(=O)Cc1cccs1)c1cccc(F)c1 (centres undefined)	-1	-3	6	11	.	.	.
O=C(c1ccc(CNS(=O)(=O)c2ccc(Br)cc2)cc1)N1CCCCC1	0	-2	-53	-7	.	.	.
CN(C)CC(C)(C)CNS(=O)(=O)c1ccc(Cl)s1	0	-2	-8	12	-6	.	.
Cc1ccccc1NC(=O)COC(=O)/C=C/c1cn(-c2ccccc2)nc1-c1cccnc1	0	-3	12	4	35	.	.
SMILES	UPR CHOP act	XBP1 UPR activ	697 NFkB inh	Jurkat NFkB inh	CHOP inhibitor	CHOP UPR conf	UPR XBP1 confirm
O=C(CSc1nc2ccc(Nc3nc(N4CCOCC4)nc(N4CCOCC4)n3)cc2s1)Nc1ccccc1F	106*	277*	6	19	.	111*	302*
O=[N+]([O-])c1ccc(N/N=C/c2cccc(O)c2O)c(S(=O)(=O)N2CCOCC2)c1	133*	54*	-55	13	-7	86*	33*
CN(C)S(=O)(=O)c1ccc(N2CCCC2)c(C(=O)Nc2nc3ccccc3s2)c1	125*	76*	-30	-40	-11	30	91*
COCCn1c(=NC(=O)c2ccc(S(=O)(=O)N3CCOCC3)cc2)sc2cc(S(N)(=O)=O)ccc21	1	-3	-6	-12	.	.	.
Oc1cc(-c2ccncc2)cc2cccnc12	70*	34*	-3	17	.	66*	16
Brc1ccc(-c2nnc3ccc(N4CCN(c5ccccc5)CC4)nn23)cc1	54*	47*	15	-19	-65	3	2
C[C@@H]1CN([C@@H](C)CO)C(=O)c2cc(NC(=O)CCC(F)(F)F)ccc2O[C@H]1CN(C)S(=O)(=O)c1ccc(Cl)cc1	2	-1	22	13	.	.	.
Cc1cc(NC(=O)CSc2nc(C3CC3)nc3sc4c(c23)CCC(C)C4)no1 (centres undefined)	51*	65*	-115	-47	.	4	4
C/C(CCC12CC3CC(CC(C3)C1)C2)=N\NC(N)=S	220*	83*	20	11	41	96*	63*
Cc1ccc(NC(=O)/C(C#N)=C/c2cn(CC(=O)NCc3ccco3)c3ccccc23)cc1C	124*	235*	9	-22	-47	0	-1
Cc1nn(Cc2ccc(Cl)cc2)c(C)c1NC(=O)Cn1nc([N+](=O)[O-])c(Cl)c1C	-1	-1	-5	-13	-21	.	.
Cc1cccc2sc(NC(=O)c3cc(S(=O)(=O)N(C)C)ccc3N3CCCC3)nc12	63*	55*	-11	-5	43	47*	78*
COc1cccc2sc(N3CCN(c4nc5ccccc5s4)CC3)nc12	88*	94*	13	20	80*	42*	86*
Oc1ccc(/C=N/Nc2nc(N3CCCC3)nc(N3CCCC3)n2)cc1O	257*	67*	-1	3	-126	180*	44*
CC(C)(C)C(=O)NC(=S)NNC(=O)c1ccc(-c2ccccc2)cc1	69*	72*	-161	-19	92*	84*	50*
Cc1ccc(C(=O)OCC(=O)Nc2cc(C(C)(C)C)nn2-c2ccccc2)c(O)c1	-1	-2	-11	7	.	.	.
O=C(C[C@H]1C[C@H](C(=O)N2CCCCC2)[C@@]2(CCc3ccccc3)c3[nH]c4ccc(Cl)cc4c3CCN2C1=O)NCCC1=CCCCC1	55*	144*	17	.	.	84*	146*
CCSc1nc(N)c(C#N)c(-c2ccco2)c1C#N	1	6	-7	12	22	.	.
